Sampled rows, rich in hits. Any-hit rate of the full collection: about 3.7%.
MT stabilizer = microtubule stabilizers in HeLa cells, primary screen, imaging, high-content imaging. HeLa tubulin immunostaining HCS, 24 h; share of cells brighter than vehicle mean+2SD. % tubulin-high responders, % at 10 µM. hit rate 0.83% among 200,000. AID 2205, 2009;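 active = plate Z-score above 3 for both tubulin-high and condensed-nucleus cell shares, with cell loss under 80%, at 10 µM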;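 note: anti alpha tubulin signal scored within the nucleus-defined area of each cell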
ROMK mod = ROMK potassium channel modulators, primary screen, cell-based, thallium flux, MLSMR library; ATP-sensitive inward rectifier potassium channel 1 (Homo sapiens), P48048; Tet-inducible ROMK, thallium flux fluorescence; actives lie on both sides; B-score at 10 µM; hit rate 2% among 130,000;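 active = signal ratio slope over the read window, or its plate-corrected B-score, at least 3 SD from the plate mean, either direction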;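 note: B-score of the F/F0 ratio slope over 7 to 12 s after thallium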
Target sequence (P48048 whole entry, looked up): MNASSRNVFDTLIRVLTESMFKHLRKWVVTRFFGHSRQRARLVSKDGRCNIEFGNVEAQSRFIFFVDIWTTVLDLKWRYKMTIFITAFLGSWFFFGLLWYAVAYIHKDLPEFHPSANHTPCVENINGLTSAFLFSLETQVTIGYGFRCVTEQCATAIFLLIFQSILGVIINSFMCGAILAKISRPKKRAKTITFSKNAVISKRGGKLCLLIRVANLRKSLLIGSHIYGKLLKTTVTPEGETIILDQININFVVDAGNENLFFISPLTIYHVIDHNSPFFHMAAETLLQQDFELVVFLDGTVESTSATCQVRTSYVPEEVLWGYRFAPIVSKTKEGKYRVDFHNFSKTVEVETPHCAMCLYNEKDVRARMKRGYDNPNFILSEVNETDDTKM
DTT redox prof = compounds producing H2O2 with reducing agent – biochemical, NIH compound library profiling, artefact control for MLSCN library redox annotation, primary screen; DTT-dependent redox cycling H2O2, phenol red/HRP absorbance; 100% = 100 µM peroxide control, 0% = buffer; activation, % at 10 µM; hit rate 0.03% among 200,000; AID 878, 2007;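 active = activation of at least 50% relative to the plate's high and low controls in the primary single-dose screen; inactive = activation below 50%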;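 note: compound incubated with DTT at 0.8 mM final as the reducing agent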
Cl transport mod = KCC2 cotransporter modulators, thallium flux, primary screen, cell-based, HEK293 KCC2, FluoZin-2 fluorescence, MLSMR. Solute carrier family 12 member 5 (Homo sapiens), Q9H2X9. KCC2 cells, thallium flux FluoZin-2 fluorescence. B-score of Tl+ flux slope (higher = more flux/activation; lower = inhibition) at 10 µM. hit rate 2.2% among 190,000;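 active = thallium flux slope and its plate-corrected score both differing from the plate sample mean at a set confidence after two filtering rounds, in either direction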;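 note: slope of fluorescence scaled to starting intensity during 10 to 20 s after thallium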
bCat nuc transl = modulators of beta-catenin nuclear translocation, primary screen, imaging, HeLa cells, immunofluorescence, high-content | nuclear translocation activity, % at 5 µM | hit rate 0.3% among 190,000 | AID 1665, 2009;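 active = nuclear translocation activity above 50% at 5 µM, with a well cell count of 50 or more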;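 note: per-cell ratio of nuclear to cytoplasmic median beta-catenin stain intensity; plate controls were DMSO negative control for no effect and GSK-3 inhibitor IX positive control for full effect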
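System: HeLa cells, endogenous beta-catenin; compound dosing: 5 µM primary single dose, 0.1% DMSO, 0.02–20 µM confirmation series; incubation: 24 h compound exposure at 37°C, 5% CO2; signal: beta-catenin immunofluorescence imaging with DAPI; evaluation: % activation, nuclear-to-cytoplasmic median beta-catenin signal ratio per cell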
* = called active by the depositor; · = no result given.

SMILES | MT stabilizer | ROMK mod | DTT redox prof | Cl transport mod | bCat nuc transl
O=C1CC(c2cccc(Cl)c2)c2cc3c(cc2N1)CCC3 (configuration not stated) | 32* | · | -7 | 0.045 | 0
Cn1c(SCC(=O)c2ccccc2)nnc1-c1cccs1 | · | · | · | -1.8 | 0
COc1ccc(-n2c(-c3ccc(Cl)cc3)c[n+]3c2CCc2ccccc2-3)cc1 | 3 | -2.6 | 0 | -0.64 | 2
O=C(NN=C1CCCC1)C1COc2ccccc2O1 (configuration not stated) | 2 | -0.12 | -2 | -0.22 | -2
CCCC(=O)N1c2ccccc2C(=C2SC(C(=O)OC)=C(C(=O)OC)S2)C(=S)C1(C)C | 42* | · | -1 | -1.5 | -1
COc1cc(C(C(=O)NC2CCCC2)N(C(=O)Cc2cccs2)C2CC2)cc(OC)c1OC (configuration not stated) | 3 | -0.52 | -2 | -0.012 | -1
N#CC1=C(N)Oc2cc3ccccc3cc2C1c1cccnc1 (configuration not stated) | 56* | · | -3 | 0.43 | -1
Cc1ccc(S(=O)(=O)/N=C2/NC(=O)/C(=C/c3ccncc3)S2)cc1 | 2 | -1.5 | 0 | -0.84 | 0
COC(=O)/C=C1/SC(=NC(=O)c2ccccc2)NC1=O | 3 | · | 0 | 0.65 | -4
O=C1c2ccccc2C(=O)N1CCCCN(C(=O)c1cccc([N+](=O)[O-])c1)c1ccc(Cl)cc1 | 2 | · | 2 | -0.24 | -1
Nc1[nH]n2c(=O)c3c(nc2c1N=Nc1ccc(Cl)cc1)CCCC3 | 21* | · | 2 | · | 4
COC(=O)c1ccc(Nc2cc(C)nc3ccccc23)cc1 | · | · | · | · | 79*
COc1ccc(S(=O)(=O)Cc2ccc(C(=O)N3CCN(c4cccc(C)c4C)CC3)o2)cc1 | 22* | · | 1 | 0.84 | 1
O=c1cc(-c2ccccc2)[nH]c2ccccc12 | 32* | 1.5 | 0 | · | 193*
CCOCC(=O)Nc1ccc([N+](=O)[O-])cc1C | 3 | 0.0049 | -1 | 0.022 | 2
CCOc1ccc(S(=O)(=O)Nc2cc(OC)ccc2OC)cc1 | 11 | · | 0 | -0.54 | 52*
Cc1ccc(CNC(=O)CSc2c3c(nc4ccc(Cl)cc24)CCCC3)o1 | 2 | -2.5* | 5 | 4.8* | ·
C/C(=N\NC(=S)NC(C)C)c1ccc(Cl)s1 | 2 | · | 1 | 24* | -1
COc1ccc(-c2nnc3sc(-c4c(OC)cccc4OC)nn23)cc1 | · | 1.3 | · | · | ·
CC1CN=C(N(C(=O)Nc2ccccc2)C(C)c2ccccc2)S1 (configuration not stated) | · | · | · | -0.74 | 0
COc1nc(-c2cccs2)cc(-c2ccc(C)cc2)c1C#N | 42* | -1.2 | -4 | -0.017 | -2
Oc1c(N=Nc2ccccn2)ccc2ccccc12 | 3 | · | 2 | 53* | 7
CCOc1ccc(S(=O)(=O)n2c(C)nc3ccccc32)cc1 | 4 | · | 0 | 0.55 | 7
CCn1c(SCC(N)=O)nc2sc3c(c2c1=O)CCCC3 | 2 | · | -2 | 60* | -6
CCOc1ccc(C(=O)c2ccc(OCC)c(N)c2)cc1N | 53* | · | 5 | 0.53 | 5
SMILES | MT stabilizer | ROMK mod | DTT redox prof | Cl transport mod | bCat nuc transl
C#CCOC(=O)C[N+](C)(C)CC#Cc1ccccc1 | 2 | -1.5 | -1 | -0.27 | 0
COc1ccccc1-c1cc(C(=O)Nc2ccccc2SC)no1 | 3 | 0.33 | 4 | 0.1 | 3
CCOC(=O)N1CCC(NC(=O)c2ccc3c(Cl)c4c(nc3c2)CCCC4)CC1 | 5 | -2.5* | 0 | 0.15 | -1
O=C1Nc2ccccc2/C1=C/c1cccnc1 | 5 | -1.8 | 0 | 0.67 | 2
O=C1/C(=C/c2ccccc2)CCCc2ccccc21 | 2 | · | 1 | -0.19 | 0
CCOc1ccc(S(=O)(=O)Oc2ccc3ccccc3c2)cc1 | 17* | 0.39 | 1 | 0.084 | 1
CC(/C=N/NC(=S)Nc1cccc(S(=O)(=O)N(C)C)c1)c1ccccc1 (configuration not stated) | 2 | 0.21 | 0 | 0.55 | 0
CC1=C(C)CC(C(=O)Nc2ccc3c(c2)OCO3)C(C(=O)O)C1 (configuration not stated) | 2 | -0.26 | 0 | 0.9 | 0
CCN1CCN(C(=O)c2ccc3c(=O)n(C4CCCC4)c(=S)[nH]c3c2)CC1 | 1 | · | 3 | · | ·
COCCCNC(=O)c1cn(CC(C)C)c(=O)c2c1c1ccccc1n2C | 3 | -0.74 | 1 | -0.75 | ·
O=C(NC(=S)Nc1ccccc1N1CCOCC1)c1ccco1 | 3 | · | 1 | 18* | -3
CCOC(=O)NC(NC(=S)Nc1ccc(OC)cc1)C(Cl)(Cl)Cl (configuration not stated) | 5 | -0.94 | 0 | 0.7 | -2
O=C(N/N=C1\CCCc2ccccc21)c1ccc([N+](=O)[O-])cc1 | 2 | · | 4 | 3.1* | 0
CCCCn1c(NC(=S)Nc2ccccc2)nc2ccccc21 | 2 | 0.32 | 0 | 47* | -1
Fc1cccc2sc(Nc3nc4cc5c(cc4s3)OCO5)nc12 | 2 | 0.063 | 0 | 23* | -1
CSc1cc(-c2ccccc2)n(Cc2c(Cl)cccc2Cl)c(=O)c1C#N | 40* | 0.078 | 1 | · | ·
CC(c1nnc(SCC(=O)N2CC(=O)Nc3ccccc32)n1Cc1ccccc1)N(C)C (configuration not stated) | 4 | · | 0 | · | -2
COc1cccc(OC)c1-c1nn2c(-c3cc(-c4ccccc4)n[nH]3)nnc2s1 | 40* | 0.55 | 4 | 0.33 | 37
CCOC(=O)CSC1=C(C#N)C(c2ccc3c(c2)OCO3)CC(=O)N1 (configuration not stated) | 49* | -0.55 | 0 | · | -1
CCc1cc(-c2n[nH]c(=S)n2C(C)c2ccccc2)cs1 (configuration not stated) | 2 | -0.87 | 0 | 3.9* | -1
CCCCc1n[nH]c(=S)n1Cc1ccccc1 | 5 | -1.3 | -1 | -0.044 | -4
COc1cc(/C=N/OCC(=O)Nc2ccc(OC(F)F)cc2)ccc1OCc1ccccc1 | 17* | -0.68 | 0 | -0.13 | 4
O=C(CSc1nc2ccccc2n1CCc1ccccc1)NC1CC1 | 2 | · | 0 | 0.52 | 0
O=C1NC(Nc2nccs2)(C(F)(F)F)C(=O)N1CCc1ccccc1 (configuration not stated) | 5 | 1.4 | 2 | -2.6* | -1
O=C(c1ccc(OC2CCN(Cc3ccccn3)CC2)cc1)N1CCCC(O)C1 (configuration not stated) | 3 | -0.25 | -2 | 0.59 | 2

Screening data as filed in PubChem BioAssay.
